Screening results: PubChem BioAssay, The Scripps Research Institute Molecular Screening Center
ROCK2 inh: inhibitors of human Rho kinase 2 | O75116 | purified ROCK2, Kinase-Glo ATP depletion luminescence | inhibition, % at 6 µM | 0.35% of 60,000 active | AID 604;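 active means inhibition above the screen-wide mean inhibition plus 3 SD, cut at about 18% in these data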
MMP13 inh: inhibitors of human MMP13 | 0.07% of 65,000 active | AID 570 | MMP-13 fTHP FRET cleavage, Mca fluorescence | inhibition, % at 4 µM;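 active means inhibition above the mean of compound-free control plate wells plus 3 SD, cut at about 14% in these data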
PKA inh: PKA (human) kinase inhibition | P17612 | PKA Kemptide phosphorylation, Kinase-Glo ATP luminescence | inhibition, % at 6 µM | 0.1% of 65,000 active;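 active means inhibition above the screen-wide mean inhibition plus 3 SD, cut at about 21% in these data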
JNK3 blocker: blocks human JNK3 kinase activity; P53779; purified JNK3 kinase activity, HTS; inhibition, % at 8 µM; 0.61% of 60,000 active; AID 746; in the data active means inhibition above about 17%
SF-1 act: SF-1 (human) activation | Q13285 | CHO-K1 Gal4-SF-1 LBD luciferase reporter; % increase over DMSO SF-1-specific signal | activation, % at 10 µM | 1.9% of 65,000 active | AID 522;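 active means activation above the mean activation of all tested compounds plus 3 SD, cut at about 50% in these data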
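Compound – one dose, 10 µM compound, 1% DMSO · Test system – transient Gal4-SF-1 LBD reporter, CHO-K1 · Input – 4,000 cells in each well · Read-out basis – percent activation relative to DMSO median and mock-transfected background · Replicates – single measurement per compound · Technique – steady-glow luciferase luminescence, read after 15 min reagent incubation · Timing – 20 h compound treatment, 37 °C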
RORA act: activates the human nuclear receptor RORA; P35398; CHO-K1 Gal4-RORA LBD luciferase reporter, luminescence; percent increase over mock-subtracted basal signal; activation, % at 10 µM; 1.5% of 65,000 active; AID 560;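 active means activation above the mean of all tested compounds plus 3 SD, cut at about 49% in these data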
Target sequence (P35398 whole entry, looked up, the tested form may be a part): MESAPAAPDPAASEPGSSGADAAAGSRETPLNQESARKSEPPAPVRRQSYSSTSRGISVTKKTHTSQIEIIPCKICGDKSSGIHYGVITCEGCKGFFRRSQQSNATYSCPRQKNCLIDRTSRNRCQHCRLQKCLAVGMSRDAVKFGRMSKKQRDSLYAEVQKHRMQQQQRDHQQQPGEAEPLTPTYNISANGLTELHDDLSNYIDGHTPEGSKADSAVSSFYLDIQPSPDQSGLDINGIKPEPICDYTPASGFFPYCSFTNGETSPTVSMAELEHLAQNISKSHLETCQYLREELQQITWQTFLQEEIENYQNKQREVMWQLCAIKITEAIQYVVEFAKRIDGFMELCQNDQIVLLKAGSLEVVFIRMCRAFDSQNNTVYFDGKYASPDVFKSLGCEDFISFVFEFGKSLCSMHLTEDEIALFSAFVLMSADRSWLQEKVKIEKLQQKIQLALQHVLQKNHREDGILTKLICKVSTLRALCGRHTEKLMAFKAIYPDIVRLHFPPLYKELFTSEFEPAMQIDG
Hits are given with their value; 0 = inactive; - = not tested or not shown. An excerpt weighted towards active compounds, which were near 3.4% of everything screened.

SMILES | ROCK2 inh | MMP13 inh | PKA inh | JNK3 blocker | SF-1 act | RORA act
CC1CCCCN1C(=O)C1CC(c2ccc(F)cc2)=NO1 (stereo not drawn) | 0 | 0 | 0 | 0 | 63 | 49
COc1cc2cc3c(N)c(C(=O)NCc4ccco4)sc3nc2cc1OC | 0 | 0 | 0 | 0 | 0 | 80
Cc1cc(NC(=O)c2cnn3cccnc23)no1 | 0 | 0 | 0 | 0 | 0 | 0
O=C(Nc1cccc(Cl)c1)NC1CCCCC1 | 0 | 0 | 0 | 0 | 59 | 54
O=C(c1ccccc1)N(c1ccccc1)C1C=CS(=O)(=O)C1 (stereo not drawn) | 0 | 0 | 0 | 0 | 0 | 0
O=C(NCc1ccccn1)Nc1cccc(Cl)c1 | 0 | 0 | 0 | 0 | 63 | 0
COC(=O)c1c(C(=O)OC)c2ccncn2c1Cl | - | 0 | 0 | - | 0 | 0
c1ccc(-c2nn3c(-c4ccncc4)nnc3s2)nc1 | 0 | 0 | 0 | 0 | 0 | 0
O=C(OCC(=O)c1c[nH]c2ccccc12)c1ccco1 | 0 | 0 | 0 | 0 | 0 | 0
Cc1nnc(NC(=O)Nc2cccc(Cl)c2)s1 | 0 | 0 | 0 | 0 | 0 | 0
O=C(CCN1CCCCCC1)Nc1cccc(Cl)c1 | 0 | 0 | 0 | 0 | 0 | 0
O=C1CCCCCN1Cc1nnc(SCc2nc3ccccc3s2)n1-c1ccccn1 | - | 0 | 0 | - | 79 | 61
c1ccc2nc3c(nc2c1)c1ccccc1n3CCN1CCOCC1 | 0 | 0 | 0 | 18 | 91 | 0
O=S(=O)(NCCc1ccncc1)c1ccc(S(=O)(=O)N2CCCCCC2)cc1 | 0 | 0 | 0 | 0 | 0 | 0
O=C(Nc1ccc(NC(=O)c2ccco2)nc1)c1ccccn1 | - | 0 | 0 | - | 52 | 0
N#CCc1ccc(NC(=O)Nc2cccc(Cl)c2)cc1 | 0 | 0 | 0 | 0 | 79 | 0
c1cncc(-c2nc(-c3cccs3)cs2)c1 | - | 0 | 0 | - | 0 | 0
Cc1sc2nc3c(C(=O)N4CCN(c5ncccn5)CC4)cccn3c(=O)c2c1C | - | 0 | 0 | - | 0 | 0
O=C(Nc1cccc(Cl)c1)c1cnn2cccnc12 | 0 | 0 | 0 | 0 | 105 | 0
COCCCNc1oc(-c2ccccc2F)nc1C#N | 0 | 0 | 0 | 0 | 57 | 0
Cc1nonc1OCCNC(=O)C12CC3CC(CC(C3)C1)C2 | 0 | 0 | 0 | 0 | 0 | 0
COc1ccc(CC(=O)Nc2cc(C)ccn2)cc1 | 0 | 0 | 0 | 27 | 0 | 0
CC(=O)c1c(C)[nH]c(C(=O)CSc2nnc(CN3CCCCCC3=O)n2-c2ccccn2)c1C | 0 | 0 | 0 | 0 | 0 | 0
O=C(Nc1ccc(NC(=O)C2CCCCC2)cn1)c1ccco1 | 0 | 0 | 0 | 0 | 0 | 0
Cc1cc(-c2ccccc2)nc(N2CCC(C(=O)NC(C)C)CC2)n1 | 0 | 0 | 0 | 0 | 97 | 67
SMILES | ROCK2 inh | MMP13 inh | PKA inh | JNK3 blocker | SF-1 act | RORA act
O=C(Nc1ccc(C(=O)N2CCOCC2)cc1)Nc1cccc(Cl)c1 | 0 | 0 | 0 | 0 | 0 | 0
O=C(CN(C(=O)CSc1nnc(COc2ccccc2)o1)c1ccc(F)cc1)NC1CCCCC1 | 0 | 0 | 0 | 0 | 0 | 0
Nc1c(S(=O)(=O)c2cccc(Cl)c2)c2nc3ccccc3nc2n1/N=C/c1ccc(O)c(O)c1 | 0 | 0 | 31 | 0 | 0 | 0
CCc1cccc(OCC(=O)Nc2ccc(S(=O)(=O)Nc3onc(C)c3C)cc2)c1 | 0 | 0 | 0 | 0 | 0 | 0
c1csc(-c2csc(-c3cccs3)n2)c1 | 0 | 0 | 0 | 0 | 63 | 0
O=C(c1cc(-c2ccc(Cl)c(Cl)c2)on1)N1CCCC1 | 0 | 0 | 0 | 0 | 0 | 60
c1ccc(-c2cnc(CSc3nnc4ccccn34)o2)cc1 | 0 | 0 | 0 | 0 | 71 | 0
O=C(c1cc(-c2ccc3c(c2)OCO3)on1)N1CCN(c2ccc(F)cc2)CC1 | 0 | 0 | 0 | 0 | 0 | 0
CC(=O)Nc1nc(-c2ccccc2)nc(C)c1C(C)=O | 0 | 0 | 0 | 0 | 0 | 0
COc1ccccc1-c1nnc(Nc2nc3c(OC)cccc3s2)o1 | 0 | 0 | 0 | 0 | 0 | 0
CCOc1ccc(C2c3c(oc4ccccc4c3=O)C(=O)N2c2ccccn2)cc1OC (stereo not drawn) | 0 | 0 | 0 | 0 | 0 | 0
O=C(COC(=O)C1CC1)c1c[nH]c2ccccc12 | 0 | 0 | 0 | 0 | 0 | 106
Cn1c(C(=O)NCc2ccccn2)cc2c(=O)n3ccccc3nc21 | 0 | 0 | 0 | 0 | 61 | 53
